Measured values from ChEMBL document CHEMBL2057142, “Discovery and optimization of novel fatty acid transport protein 1 (FATP1) inhibitors” (Bioorg Med Chem Lett, 2012).

What was measured:
[1] = biological target: Long-chain fatty acid transport protein 1 (Homo sapiens, UniProt Q6PCB7); assay: Inhibition of human recombinant FATP1 acyl-coA synthetase activity using [14C]oleic acid as substrate
[2] = biological target: Long-chain fatty acid transport protein 1 (Mus musculus, UniProt Q60714); assay: Inhibition of mouse recombinant FATP1 acyl-coA synthetase activity using [14C]oleic acid as substrate
Sequence of Long-chain fatty acid transport protein 1 (Mus musculus, UniProt Q60714) (Q60714 whole entry): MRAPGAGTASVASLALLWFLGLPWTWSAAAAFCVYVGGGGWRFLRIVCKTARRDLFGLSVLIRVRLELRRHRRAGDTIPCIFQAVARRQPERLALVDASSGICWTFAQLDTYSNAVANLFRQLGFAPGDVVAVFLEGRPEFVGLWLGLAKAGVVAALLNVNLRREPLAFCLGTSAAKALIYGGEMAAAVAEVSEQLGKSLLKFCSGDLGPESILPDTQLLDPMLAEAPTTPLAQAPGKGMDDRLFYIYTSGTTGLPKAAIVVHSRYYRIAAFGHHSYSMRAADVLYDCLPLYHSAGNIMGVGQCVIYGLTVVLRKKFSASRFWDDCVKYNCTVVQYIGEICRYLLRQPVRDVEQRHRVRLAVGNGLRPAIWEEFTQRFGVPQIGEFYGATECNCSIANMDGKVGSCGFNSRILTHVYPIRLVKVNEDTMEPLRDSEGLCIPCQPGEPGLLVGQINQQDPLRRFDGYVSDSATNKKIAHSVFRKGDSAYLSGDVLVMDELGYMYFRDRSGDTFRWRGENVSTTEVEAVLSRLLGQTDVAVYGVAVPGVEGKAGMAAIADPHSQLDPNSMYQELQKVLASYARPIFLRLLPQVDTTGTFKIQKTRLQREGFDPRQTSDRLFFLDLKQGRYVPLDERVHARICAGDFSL

[3] = biological target: Long-chain fatty acid transport protein 1 (Mus musculus) (UniProt Q60714); assay: Inhibition of mouse recombinant FATP1 acyl-coA synthetase activity using [14C]oleic acid as substrate at 10 uM
Sequence of Long-chain fatty acid transport protein 1 (Mus musculus) (Q60714 whole entry, looked up): as the sequence (Q60714 whole entry) above
Procedure, shortened: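 Same radiometric acyl-CoA synthetase assay with 10 μM [1-¹⁴C] oleic acid, 0.5 mM ATP, 0.5 mM CoA, 5 mM MgCl₂ in Tris-HCl pH 7.4 buffer with Triton X-100 and DTT; test compound at 10 μM, read-out as percent inhibition of ACS activity.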

[4] = Metabolic stability in rat blood assessed as compound remaining after 2 hrs; assay type: ADME, tissue-based; details: read-out: Stability
Procedure, shortened: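 Test compound incubated with rat blood for 2 h; parent compound remaining (%) measured.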

Rattus norvegicus [5] = assay: (§1) Tmax in rat at 10 mg/kg, po; assay type: ADME, organism-based; parameters: dose 10 mg/kg, route oral; details: in vivo, BLD = below limit of detection
Procedure, shortened: (§2)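 Rats dosed orally at 10 mg/kg in DMA/PG/(20% HPβCD in saline) 10:10:80; plasma levels measured, values averaged from two rats.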

Rattus norvegicus [6] = assay: (§3) Cmax in rat at 10 mg/kg, po; assay type: ADME, organism-based; parameters: dose 10 mg/kg, route oral; details: in vivo, BLD = below limit of detection; procedure, shortened: as §2
Rattus norvegicus [7] = assay: (§4) AUC in rat at 10 mg/kg, po; assay type: ADME, organism-based, Plasma; parameters: dose 10 mg/kg, route oral; details: in vivo, BLD = below limit of detection; procedure, shortened: as §2
Rattus norvegicus [8] = assay: (§5) Half life in rat at 1 mg/kg, iv; assay type: ADME, organism-based; parameters: dose 1 mg/kg, route intravenous; details: in vivo, BLD = below limit of detection
Procedure, shortened: (§6)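 Intravenous dosing to rats at 1 mg/kg in DMA/PG/(20% HPβCD in saline) 10:10:80; plasma pharmacokinetic parameters averaged from two rats.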

[9] = Clearance in rat at 1 mg/kg, iv; assay type: ADME, organism-based; parameters: dose 1 mg/kg, route intravenous; details: in vivo; procedure, shortened: as §6
[10] = Volume of distribution in rat at 1 mg/kg, iv; assay type: ADME, organism-based; parameters: dose 1 mg/kg, route intravenous; details: in vivo; procedure, shortened: as §6
Blood = assay: Drug metabolism in rat blood assessed as 1-(2-((4-ethyl-5-((phenylamino)methyl)-4H-1,2,4-triazol-3-ylthio)methyl)benzo[d]oxazol-5-yl)propan-1-ol formation; assay type: ADME, tissue-based
Mus musculus [11] = assay: Drug metabolism in iv dosed mouse assessed as 2-(4-ethyl-5-((phenylamino)methyl)-4H-1,2,4-triazol-3-ylthio)acetic acid formation after 5 mins by LC/MS/MS analysis; assay type: ADME, organism-based; details: in vivo
Procedure, shortened: (§7)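 Compound dosed intravenously to mouse; blood sampled at 5 min and metabolites identified by LC–MS/MS analysis.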

Mus musculus [12] = assay: Drug metabolism in iv dosed mouse assessed as 2-(4-ethyl-5-((phenylamino)methyl)-4H-1,2,4-triazol-3-ylthio)-N-(4-(1-hydroxypropyl)phenyl)acetamide formation after 5 mins by LC/MS/MS analysis; assay type: ADME, organism-based; details: in vivo; procedure, shortened: as §7
[13] = as §1; assay type: ADME, organism-based; parameters: dose 10 mg/kg, route oral; details: in vivo; procedure, shortened: as §2
[14] = as §3; assay type: ADME, organism-based; parameters: dose 10 mg/kg, route oral; details: in vivo; procedure, shortened: as §2
[15] = as §4; assay type: ADME, organism-based, Plasma; parameters: dose 10 mg/kg, route oral; details: plasma; procedure, shortened: as §2
[16] = as §5; assay type: ADME, organism-based; parameters: dose 1 mg/kg, route intravenous; details: in vivo; procedure, shortened: as §6
[17] = Oral bioavailability in rat at 10 mg/kg; assay type: ADME, organism-based; details: in vivo; procedure, shortened: as §2

Sequence of Long-chain fatty acid transport protein 1 (Homo sapiens, UniProt Q6PCB7) (Q6PCB7 whole entry): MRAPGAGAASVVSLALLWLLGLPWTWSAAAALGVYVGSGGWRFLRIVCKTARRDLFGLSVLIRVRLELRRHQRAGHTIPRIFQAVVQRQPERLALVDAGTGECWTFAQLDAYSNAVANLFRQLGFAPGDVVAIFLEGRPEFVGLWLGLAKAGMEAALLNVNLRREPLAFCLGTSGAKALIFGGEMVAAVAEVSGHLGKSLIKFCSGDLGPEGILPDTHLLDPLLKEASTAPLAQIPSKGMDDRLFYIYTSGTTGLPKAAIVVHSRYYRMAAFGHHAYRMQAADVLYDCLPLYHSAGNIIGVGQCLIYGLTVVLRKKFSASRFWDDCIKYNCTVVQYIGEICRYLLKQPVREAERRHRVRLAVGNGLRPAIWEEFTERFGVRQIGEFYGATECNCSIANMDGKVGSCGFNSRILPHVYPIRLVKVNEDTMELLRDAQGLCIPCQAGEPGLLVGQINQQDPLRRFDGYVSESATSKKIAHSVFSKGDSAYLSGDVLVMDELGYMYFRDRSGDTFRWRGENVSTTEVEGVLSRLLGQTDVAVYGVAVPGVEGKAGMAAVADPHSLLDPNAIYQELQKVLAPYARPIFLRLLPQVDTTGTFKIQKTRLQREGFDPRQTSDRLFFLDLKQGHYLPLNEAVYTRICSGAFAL

| IC50 [1] [µM] | IC50 [2] [µM] | Compound | further results |
| --- | --- | --- | --- |
| > 1 | > 10 | CCNC(=O)c1ccc(NC(=O)CSc2nnc(CNc3ccccc3)n2CC)cc1 |  |
| > 1 |  | CCn1c(CNc2ccccc2)nnc1SCC(=O)Nc1ccc(C(C)=O)cc1 | inhibition [3]: 63% |
| > 1 | 2.9 | CCOC(=O)c1cccc(NC(=O)CSc2nnc(CNc3ccccc3)n2CC)c1 |  |
| > 1 | > 10 | CCn1c(CNc2ccccc2)nnc1SCC(=O)Nc1ccc(C(=O)c2ccccc2)cc1 |  |
| 6.6 | > 10 | C=CCn1c(CNc2ccccc2)nnc1SCC(=O)Nc1ccc(OC)cc1 |  |
| 0.4 | 1.5 | CCC(=O)c1ccc(NC(=O)CSc2nnc(CNc3ccccc3)n2CC)cn1 |  |
| > 1 | > 10 | CCn1c(CNc2ccccc2)nnc1SCC(=O)Nc1ccc(C(=O)O)cc1 |  |
| > 1 | 5.1 | CCn1c(CNc2ccccc2)nnc1SCC(=O)Nc1ccc(C#N)cc1 |  |
| > 1 | > 10 | CCn1c(CNc2ccccc2)nnc1SCc1nc2ccccc2o1 |  |
| > 1 | > 10 | CCn1c(CNc2ccccc2)nnc1SCC(=O)Nc1ccc(Cl)cc1 |  |
| 0.54 |  | CCn1c(CNc2ccccc2)nnc1SCC(=O)Nc1ccc(C(=O)OC)cc1 | inhibition [3]: 56% |
| 0.4 | 1 | CCC(=O)c1ccc(NC(=O)CSc2nnc(CNc3ccccc3)n2CC)cc1 | remaining at 2 h [4]: 28%; Drug metabolism (Mus musculus [11]): Active; Drug metabolism (Mus musculus [12]): Active |
| 0.58 | 2 | CCC(=O)c1ccc(N(C)C(=O)CSc2nnc(CNc3ccccc3)n2CC)cc1 | remaining at 2 h [4]: 1.9% |
| > 1 | > 10 | CCn1c(CNc2ccccc2)nnc1SCC(=O)Nc1ccc(S(C)(=O)=O)cc1 |  |
| > 1 | > 10 | CCn1c(CNc2ccccc2)nnc1SCC(=O)Nc1ccc(C(=O)OC(C)(C)C)cc1 |  |
| 0.33 | 1.1 | CCOC(=O)c1ccc(NC(=O)CSc2nnc(CNc3ccccc3)n2CC)cc1 |  |
| 0.23 | 1.1 | CCCC(=O)c1ccc(NC(=O)CSc2nnc(CNc3ccccc3)n2CC)cc1 |  |
| > 1 | > 10 | CCn1nnc(-c2ccc(NC(=O)CSc3nnc(CNc4ccccc4)n3CC)cc2)n1 |  |
| > 1 | > 10 | CCn1c(CNc2ccccc2)nnc1SCC(=O)Nc1ccc(C(=O)N(C)C)cc1 |  |
| > 1 | > 10 | CCn1c(CNc2ccccc2)nnc1SCC(=O)Nc1ccccc1 |  |
| > 1 | > 10 | CCn1c(CNc2ccccc2)nnc1SCC(=O)Nc1ccc(C(=O)NC)cc1 |  |
| > 1 | > 10 | CCn1c(CNc2ccccc2)nnc1SCC(=O)Nc1ccc(OC)cc1 |  |

Continued, compound first:

| Compound | IC50 [1] [µM] | IC50 [2] [µM] | further results |
| --- | --- | --- | --- |
| CC/C(=N/OC)c1ccc2oc(CSc3nnc(CNc4ccccc4)n3CC)nc2c1 | > 1 | > 10 |  |
| CCc1ccc2oc(CSc3nnc(CNc4ccccc4)n3CC)nc2c1 | > 1 | 1.8 |  |
| CCn1c(CNc2ccccc2)nnc1SCc1nc2cc(F)ccc2o1 | > 1 | 7.8 |  |
| CCC(=O)c1ccc2oc(CSc3nnc(CNc4ccccc4)n3CC)nc2c1 | 0.19 | 0.36 | remaining at 2 h [4]: 8.9%; Tmax (Rattus norvegicus [5]): BLD; Cmax (Rattus norvegicus [6]): BLD; AUC (Rattus norvegicus [7]): BLD; t1/2 (Rattus norvegicus [8]): BLD; clearance [9]: 22.7 L/h/kg; Vd [10]: 2.69 L/kg; Drug metabolism (Blood): Active |
| CCC(=O)c1ccc2oc(CS(=O)(=O)c3nnc(CNc4ccccc4)n3CC)nc2c1 | 1.67 | 11.9 | remaining at 2 h [4]: 44% |
| CCn1c(CNc2ccccc2)nnc1SCc1nc2cc(C(=O)C(C)C)ccc2o1 | 0.6 | 0.52 | remaining at 2 h [4]: 42% |
| CCC(O)c1ccc2oc(CSc3nnc(CNc4ccccc4)n3CC)nc2c1 (stereo not drawn) | > 1 | 3.7 | remaining at 2 h [4]: 80% |
| CCn1c(CNc2ccccc2)nnc1SCc1nc2cc(C)ccc2o1 | > 1 | > 10 |  |
| CCOC(=O)c1ccc2c(c1)CCCN2C(=O)CSc1nnc(CNc2ccccc2)n1CC | > 1 | 2.9 |  |
| CCOC(=O)c1ccc(NC(=O)CSc2nnc(CSCc3ccccc3)n2CC)cc1 | 7.6 | > 10 |  |
| CCn1c(CNc2ccccc2)nnc1SCc1nc2cc(OC(F)(F)F)ccc2o1 | 0.1 | 0.091 | remaining at 2 h [4]: 100%; Tmax [13]: 19.8 min; Cmax [14]: 0.19 µg/mL; AUC [15]: 0.2 µg·h/mL; half-life [16]: 61.2 min; clearance [9]: 3.12 L/h/kg; Vd [10]: 1.73 L/kg; bioavailability [17]: 5.4% |
| CCC(=O)c1ccc2nc(CSc3nnc(CNc4ccccc4)n3CC)oc2c1 | 0.9 | 1.2 | remaining at 2 h [4]: 35% |
| CCn1c(CNc2ccccc2)nnc1SCc1nc2cc(Cl)ccc2o1 | > 1 | 2.3 | remaining at 2 h [4]: 92% |
| CCOC(=O)c1ccc2c(c1)CCN2C(=O)CSc1nnc(CNc2ccccc2)n1CC | > 1 | > 10 |  |
| CCn1c(CNc2ccccc2)nnc1SCc1nc2ccc(Cl)cc2o1 | > 1 | 5.4 |  |
| CCn1c(CNc2ccccc2)nnc1SCc1nc2cc(C(F)(F)F)ccc2o1 | 0.36 | 0.36 | Tmax [13]: 19.8 min; Cmax [14]: 0.22 µg/mL; AUC [15]: 0.28 µg·h/mL; half-life [16]: 73.8 min; clearance [9]: 3.36 L/h/kg; Vd [10]: 1.86 L/kg; bioavailability [17]: 9.2% |
| CC/C(=N/O)c1ccc2oc(CSc3nnc(CNc4ccccc4)n3CC)nc2c1 | 0.26 | 0.2 | remaining at 2 h [4]: 100% |
| CCn1c(CNc2ccccc2)nnc1SCc1nc2cc(OC)ccc2o1 | > 1 | 2.7 |  |
| CCOC(=O)c1ccc2oc(CSc3nnc(CNc4ccccc4)n3CC)nc2c1 | 0.68 | 0.84 | remaining at 2 h [4]: 0% |
| CCC(=O)c1ccc(N(CC)C(=O)CSc2nnc(CNc3ccccc3)n2CC)cc1 | > 1 | > 10 |  |
